Assays:
MOLT-4 = test: cells; format: cell-based
SR = test: cells; format: cell-based
A549/ATCC = test: cells; format: cell-based
EKVX = test: NCI-60 SRB screen, Non-small cell lung cancer; format: cell-based, human
HOP-62 = test: cells; format: cell-based
NCI-H23 = test: cells; format: cell-based
NCI-H322M = test: cells; format: cell-based
NCI-H522 = test: cells; format: cell-based
HCT-116 = test: cells; format: cell-based
SF-539 = test: cells; format: cell-based
M14 = test: cells; format: cell-based
SK-MEL-2 = test: cells; format: cell-based
SK-MEL-5 = test: cells; format: cell-based
IGROV1 = test: cells; format: cell-based
OVCAR-3 = test: cells; format: cell-based
OVCAR-5 = test: cells; format: cell-based
OVCAR-8 = test: cells; format: cell-based
A498 = test: NCI-60 SRB screen, Renal cancer; format: cell-based, human
ACHN = test: cells; format: cell-based
BT-549 = test: cells; format: cell-based
MDA-MB-468 = test: cells; format: cell-based
ERK2 = ERK2 (Rattus norvegicus, UniProt P63086); test: in vitro radioactive kinase assay, Ets-1 phosphorylation by ERK2; format: biochemical
Chain of ERK2 (P63086 whole entry): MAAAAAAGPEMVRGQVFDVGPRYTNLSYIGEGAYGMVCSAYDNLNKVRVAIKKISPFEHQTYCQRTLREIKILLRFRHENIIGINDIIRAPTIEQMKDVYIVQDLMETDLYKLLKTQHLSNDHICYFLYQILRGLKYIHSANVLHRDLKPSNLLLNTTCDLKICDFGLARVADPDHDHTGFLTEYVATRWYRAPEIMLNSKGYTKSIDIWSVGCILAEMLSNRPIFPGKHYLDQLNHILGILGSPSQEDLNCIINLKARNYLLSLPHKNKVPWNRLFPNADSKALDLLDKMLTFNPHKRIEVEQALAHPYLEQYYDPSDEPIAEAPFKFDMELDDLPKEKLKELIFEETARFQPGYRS
Procedure, shortened: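 Activated rat ERK2 (2 nM) was tested with His-Ets-1 (1–138) at 28–30 °C in HEPES pH 7.5 buffer with 11 mM MgCl2, BSA and 5% DMSO. Reactions were started with [γ-32P]ATP (10 or 100 μM).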

[1] = tested on: BRAF-mutant A375 melanoma cells; test: A375 cell viability, MTS assay; format: cell-based; settings: Homo sapiens, A-375, 72 h, read-out: A375 Cell Viability IC50
Procedure, shortened: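 A375 cells were kept in RPMI with 10% heat-inactivated FBS, Glutamax and penicillin/streptomycin at 37 °C in 5% CO2. 2000 cells per well were treated with a range of test compound doses for 72 h. Viability was read by MTS assay. Run in triplicate.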

[2] = tested on: ERK substrates (p90RSK and ELK) phosphorylation in A375 cells; test: western blotting of MAPK pathway phosphorylation in A375 cells after EGF; format: cell-based, human
Procedure, shortened: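 A375 cells (1,000,000 per well) were seeded 24 h, then treated with DMSO or test compound (0.5–25 μM) in serum-free medium for 4 or 12 h. Cells were stimulated with 100 nM EGF for 10–15 min, lysed, and 60 μg lysate was blotted. Probes: phospho-p90RSK (Thr573), RSK, phospho-Elk-1 (Ser383), phospho- and total ERK1/2, phospho-JNK (Thr183/Tyr185). Done twice.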

A375 cells = test: anchorage dependent colony formation assay; format: cell-based, human; settings: A375, 10–14 days
Procedure, shortened: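 1000 A375 cells per 60 mm plate adhered for 24 h, then were treated with various test compound doses for 10–14 days. Plates were PBS-washed and fixed in 4% paraformaldehyde (15 min, room temperature). They were stained with 0.2% crystal violet in 20% methanol for 10 min, water-washed and imaged under microscope.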

[3] = tested on: caspase 3/7 in A375 cells; test: IncuCyte Caspase 3/7 apoptosis assay; format: cell-based, human; settings: doses of 3.7 and 33.3 μM, after 48 and 72 h
Procedure, shortened: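 2000 A375 cells per well adhered for 24 h, then received test compound doses plus a constant concentration of IncuCyte Caspase-3/7 reagent. Cells were imaged on IncuCyte ZOOM (10× objective) at set time points, and stained cells were counted. Apoptotic cell number was normalized to percentage area confluence at the final time point.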

[4] = tested on: cleaved PARP in A375 cells; test: PARP cleavage western blot; format: cell-based, human; settings: 12 h exposure
Procedure, shortened: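 A375 cells (1,000,000 per well) were seeded 24 h, then exposed to several test compound doses for 12 h before lysis in buffer with protease/phosphatase inhibitors. Protein was measured by Bradford. 60 μg lysate was run on 10% SDS-PAGE and blotted to PVDF. Blots were probed for PARP and cleaved PARP, with vinculin as loading control. Done twice.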

In the case of O=C1c2ccccc2C(=O)c2c1oc1c2c(=O)[nH]c2ccc(Cl)cc21 [3b, 2-Chloronaphtho[2′,3′:4,5]furo[3,2-c]quinoline-6,7,12(5H)-trione], the GI50 (MOLT-4; Homo sapiens, MOLT-4) is reported as 0.44 µM, the CC50 (MOLT-4; Homo sapiens, MOLT-4, read-out: LC50) is reported as greater than 100 µM and the “Growth percent (G%)” value (MOLT-4; MOLT-4, 10^−5 M, 48 h) is reported as 18.44%. For the same molecule, the TGI (MOLT-4; MOLT-4, five-dose) was 3.16 µM, the “Growth percent (G%)” value (SR; 10^−5 M, 48 h) was 33.72% and the GI50 (SR; Homo sapiens) was 0.5 µM. The CC50 (SR; Homo sapiens, read-out: LC50) was greater than 100 µM, the TGI (SR; five-dose) was 3.98 µM and the “Growth percent (G%)” value (A549/ATCC; A549/ATCC, 10^−5 M, 48 h) was −0.05%. For the same molecule, the TGI (A549/ATCC; A549/ATCC, five-dose) was 2.88 µM, the GI50 (A549/ATCC; Homo sapiens, A549) was 1.02 µM and the CC50 (A549/ATCC; Homo sapiens, A549, read-out: LC50) was 8.32 µM. The “Growth percent (G%)” value (EKVX; 10^−5 M, 48 h) was 15.17%, the GI50 (EKVX; Homo sapiens) was 0.25 µM and the CC50 (EKVX; Homo sapiens, read-out: LC50) was 26.3 µM. The TGI (EKVX; five-dose) was 2.45 µM, the “Growth percent (G%)” value (HOP-62; HOP-62, 10^−5 M, 48 h) was −38.70% and the TGI (HOP-62; HOP-62, five-dose) was 0.65 µM. For the same molecule, the GI50 (HOP-62; Homo sapiens, HOP-62) was 0.2 µM, the CC50 (HOP-62; Homo sapiens, HOP-62, read-out: LC50) was 3.24 µM and the GI50 (NCI-H23; Homo sapiens, NCI-H23) was 0.35 µM. The CC50 (NCI-H23; Homo sapiens, NCI-H23, read-out: LC50) was 7.08 µM, the “Growth percent (G%)” value (NCI-H23; NCI-H23, 10^−5 M, 48 h) was 21.21% and the TGI (NCI-H23; NCI-H23, five-dose) was 1.82 µM. For the same molecule, the “Growth percent (G%)” value (NCI-H322M; 10^−5 M, 48 h) was 13.98%, the GI50 (NCI-H322M; Homo sapiens) was 0.32 µM and the CC50 (NCI-H322M; Homo sapiens, read-out: LC50) was 7.24 µM. For the same molecule, the TGI (NCI-H322M; five-dose) was 1.45 µM, the GI50 (NCI-H522; Homo sapiens, NCI-H522) was 0.32 µM and the CC50 (NCI-H522; Homo sapiens, NCI-H522, read-out: LC50) was 8.13 µM. The “Growth percent (G%)” value (NCI-H522; NCI-H522, 10^−5 M, 48 h) was −16.76%, the TGI (NCI-H522; NCI-H522, five-dose) was 1.38 µM and the “Growth percent (G%)” value (HCT-116; HCT-116, 10^−5 M, 48 h) was −12.24%. For the same molecule, the TGI (HCT-116; HCT-116, five-dose) was 1.10 µM, the GI50 (HCT-116; Homo sapiens, HCT-116) was 0.31 µM and the CC50 (HCT-116; Homo sapiens, HCT-116, read-out: LC50) was 4.57 µM. For the same molecule, the GI50 (SF-539; Homo sapiens, SF-539) was 0.23 µM, the CC50 (SF-539; Homo sapiens, SF-539, read-out: LC50) was 2.09 µM and the “Growth percent (G%)” value (SF-539; SF-539, 10^−5 M, 48 h) was −27.99%. The TGI (SF-539; SF-539, five-dose) was 0.56 µM, the GI50 (M14; Homo sapiens, M14) was 0.4 µM and the CC50 (M14; Homo sapiens, M14, read-out: LC50) was 4.57 µM. For the same molecule, the “Growth percent (G%)” value (M14; M14, 10^−5 M, 48 h) was 10.44%, the TGI (M14; M14, five-dose) was 1.51 µM and the GI50 (SK-MEL-2; Homo sapiens, SK-MEL-2) was 1.74 µM. For the same molecule, the CC50 (SK-MEL-2; Homo sapiens, SK-MEL-2, read-out: LC50) was 19.9 µM, the “Growth percent (G%)” value (SK-MEL-2; SK-MEL-2, 10^−5 M, 48 h) was 31.83% and the TGI (SK-MEL-2; SK-MEL-2, five-dose) was 5.13 µM. For the same molecule, the GI50 (SK-MEL-5; Homo sapiens, SK-MEL-5) was 1.3 µM, the CC50 (SK-MEL-5; Homo sapiens, SK-MEL-5, read-out: LC50) was 3.72 µM and the “Growth percent (G%)” value (SK-MEL-5; SK-MEL-5, 10^−5 M, 48 h) was 12.31%. For the same molecule, the TGI (SK-MEL-5; SK-MEL-5, five-dose) was 1.20 µM, the GI50 (IGROV1; Homo sapiens, IGROV-1) was 0.22 µM and the CC50 (IGROV1; Homo sapiens, IGROV-1, read-out: LC50) was 3.47 µM. The “Growth percent (G%)” value (IGROV1; IGROV1, 10^−5 M, 48 h) was −3.63%, the TGI (IGROV1; IGROV1, five-dose) was 0.74 µM and the GI50 (OVCAR-3; Homo sapiens, OVCAR-3) was 0.24 µM. The CC50 (OVCAR-3; Homo sapiens, OVCAR-3, read-out: LC50) was 1.82 µM, the “Growth percent (G%)” value (OVCAR-3; OVCAR-3, 10^−5 M, 48 h) was −68.37% and the TGI (OVCAR-3; OVCAR-3, five-dose) was 0.56 µM. The GI50 (OVCAR-5; Homo sapiens, OVCAR-5) was 3.47 µM, the CC50 (OVCAR-5; Homo sapiens, OVCAR-5, read-out: LC50) was 40.7 µM and the “Growth percent (G%)” value (OVCAR-5; OVCAR-5, 10^−5 M, 48 h) was 52.70%. For the same molecule, the TGI (OVCAR-5; OVCAR-5, five-dose) was 14.79 µM, the GI50 (OVCAR-8; Homo sapiens, OVCAR-8) was 0.39 µM and the CC50 (OVCAR-8; Homo sapiens, OVCAR-8, read-out: LC50) was 30.2 µM. The “Growth percent (G%)” value (OVCAR-8; OVCAR-8, 10^−5 M, 48 h) was −27.45%, the TGI (OVCAR-8; OVCAR-8, five-dose) was 2.29 µM and the “Growth percent (G%)” value (A498; A498, 10^−5 M, 48 h) was 80.44%. For the same molecule, the TGI (A498; A498, five-dose) was 0.95 µM, the GI50 (A498; Homo sapiens, A498) was 0.21 µM and the CC50 (A498; Homo sapiens, A498, read-out: LC50) was 3.55 µM. For the same molecule, the “Growth percent (G%)” value (ACHN; 10^−5 M, 48 h) was −14.18%, the GI50 (ACHN; Homo sapiens) was 0.2 µM and the CC50 (ACHN; Homo sapiens, read-out: LC50) was 2.63 µM. The TGI (ACHN; five-dose) was 0.58 µM, the “Growth percent (G%)” value (BT-549; BT-549, 10^−5 M, 48 h) was 37.99% and the TGI (BT-549; BT-549, five-dose) was 1.32 µM. For the same molecule, the GI50 (BT-549; Homo sapiens, BT-549) was 0.3 µM, the CC50 (BT-549; Homo sapiens, BT-549, read-out: LC50) was 6.76 µM and the GI50 (MDA-MB-468; Homo sapiens, MDA-MB-468) was 0.25 µM. For the same molecule, the CC50 (MDA-MB-468; Homo sapiens, MDA-MB-468, read-out: LC50) was 4.57 µM, the “Growth percent (G%)” value (MDA-MB-468; MDA-MB-468, 10^−5 M, 48 h) was −32.41% and the TGI (MDA-MB-468; MDA-MB-468, five-dose) was 0.87 µM. The “effect of excess Ets-1 (100 μM) on inhibition of ERK2” value (ERK2; 5 μM inhibitor, 100 μM vs 10 μM Ets-1, 100 μM ATP) was “did not rescue”, the IC50 (ERK2; ERK2 IC50, 10 μM ATP) was 0.2 ± 0.01 µM and the IC50 (ERK2; ERK2 IC50, 100 μM ATP, 10 μM Ets-1) was 0.6 ± 0.1 µM. The IC50 (ERK2; ERK2 IC50 at 100 μM ATP /10mM Ets-1, Table 4, 100 μM ATP /10mM Ets-1) was 0.6 ± 0.1 µM, the IC50 [1] was 3.7 ± 0.6 µM and the “phosphorylation of ERK substrates (p90RSK and ELK), in words” value ([2]; A375, 0.5–25 μM, EGF stimulation) was “dose-dependent inhibition”. The “concentration enough to inhibit ELK phosphorylation” value ([2]; A375, 12 h, then EGF 100 nM) was 10 µM, the “concentration enough to inhibit p-90RSK phosphorylation” value ([2]; A375, 12 h, then EGF 100 nM) was 25 µM and the “effect on ERK or MKK½ phosphorylation or the JNK pathway” value ([2]; A375, EGF stimulation) was “no effect”. For the same molecule, the “concentration at which inhibition of colony forming ability starts” value (A375 cells) was 10 µM, the “caspase 3/7 activity in A375” value [3] was “activation of caspase 3/7” and the “level of cleaved PARP in A375” value [4] was “elevated level”.

— PMC6543826 (Bioorganic chemistry, 2018)
